# Screening results deposited in PubChem BioAssay by The Scripps Research Institute Molecular Screening Center.
# proCasp7 act – procaspase-7 activators, primary screen, counter-screen for procaspase-3 activator project, biochemical, absorbance, HTS, human; Caspase-7 (Homo sapiens), P55210; recombinant procaspase-7, Ac-DEVD-pNA absorbance 405 nm; D23A/D198A/D206A triple mutant, cannot self-cleave; scale: DMSO 0, 5 µM enzyme 100; activation, % at 8.5 µM; 330,000 tested, 0.093% active; AID 463210, 2010;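 active means percent activation above the screen-wide mean plus 3 SD, cut at about 25% in these data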
#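 Detection: p-Nitroaniline absorbance at 405 nm, read at 0 and 120 min; system: Uncleavable procaspase-7 mutant enzyme; evaluation: % activation from two-timepoint absorbance difference, scaled to controls; times: 1 h enzyme–compound preincubation and 2 h substrate reaction, both 25 °C; buffer or medium: Zinc-free HEPES pH 7.4 with 300 mM NaCl, 0.01% Triton X-100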
# PLC-gamma1 inh – PLC-gamma1 enzyme inhibitors, primary screen, biochemical, fluorescence, purified enzyme; inhibition, % at 12.2 µM; 1-phosphatidylinositol 4,5-bisphosphate phosphodiesterase gamma-1 (Homo sapiens), P19174; AID 720700, 2013; fluorogenic substrate; 370,000 tested, 0.84% active; in the data active means inhibition above about 9.5%
# PLC-beta3 inh – human PLC-beta3 inhibitors, primary screen, biochemical, fluorescence | 1-phosphatidylinositol 4,5-bisphosphate phosphodiesterase beta-3 (Homo sapiens), Q01970 | Purified PLC-beta3, fluorogenic substrate | inhibition, % at 12.2 µM | 370,000 tested, 0.18% active;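 further: 0% = median of compound wells on plate and 100% = full blocker control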
# proCasp3 act – activators of human procaspase-3 D3A mutant, primary screen, biochemical, absorbance, PC-3 D3A mutant, single concentration | recombinant procaspase-3 D3A, Ac-DEVD-pNA absorbance 405 nm | Caspase-3 (Homo sapiens), P42574 | 330,000 tested, 0.11% active | AID 463141, 2010 | activation, % at 8.5 µM;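 active means activation above the mean of all tested compounds plus 3 SD, cut at about 21% in these data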;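 further: 0% = DMSO alone and 100% = DMSO wells spiked with extra 5 µM PC-3 D3A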
#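 Evaluation: percent activation relative to control range; Material: Procaspase-3 D3A mutant, all three cleavage aspartates alanine; Compound: single dose, 8.5 µM nominal compound, 0.8% DMSO; Replication: one well per compound; Signal: absorbance at 405 nm, 0 and 120 min; Schedule: 1 h preincubation plus 2 h reaction at 25 °C.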
# sPLA2-III inh – human group III sPLA2 inhibitors, primary screen, biochemical, QFRET, BODIPY PC-A2 liposome substrate | AID 743126, 2013 | QFRET BODIPY PC-A2 liposome hydrolysis, fluorescence | inhibition, % at 12.2 µM | 370,000 tested, 0.56% active | Group 3 secretory phospholipase A2 (Homo sapiens), Q9NZ20;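 active means inhibition above mean plus 3 SD of compounds lying within the high and low control bounds, cut at about 19% in these data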;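 further: 0% = median of test compound wells and 100% = no enzyme DMSO wells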
# Target sequence (Q9NZ20 whole entry, looked up): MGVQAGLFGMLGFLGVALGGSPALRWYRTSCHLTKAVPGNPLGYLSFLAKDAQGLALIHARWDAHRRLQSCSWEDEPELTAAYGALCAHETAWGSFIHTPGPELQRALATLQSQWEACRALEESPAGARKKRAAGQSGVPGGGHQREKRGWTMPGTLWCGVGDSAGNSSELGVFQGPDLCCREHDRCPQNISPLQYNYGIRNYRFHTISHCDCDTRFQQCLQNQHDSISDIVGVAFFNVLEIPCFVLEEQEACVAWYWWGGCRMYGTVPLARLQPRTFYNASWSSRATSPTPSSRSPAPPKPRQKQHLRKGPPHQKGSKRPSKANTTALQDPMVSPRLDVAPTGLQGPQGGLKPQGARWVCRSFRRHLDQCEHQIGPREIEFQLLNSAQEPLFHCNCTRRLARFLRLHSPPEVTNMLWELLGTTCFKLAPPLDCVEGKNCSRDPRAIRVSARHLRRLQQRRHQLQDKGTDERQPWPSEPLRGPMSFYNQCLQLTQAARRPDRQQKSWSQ
# PLCg1 ctr – PLC-gamma1 enzyme inhibitors, counter-screen for PLC-beta3 inhibitor project, biochemical, fluorescence | AID 743258, 2014 | inhibition, % at 12.3 µM | purified PLC-gamma1, fluorogenic substrate | shares compounds with PLC-gamma1 inh | 3,300 tested, 3.1% active; in the data active means inhibition above about 9.5%
# PLCbeta3 conf – PLC-beta3 inhibitor confirmation, biochemical, fluorescence, purified enzyme. shares compounds with PLC-gamma1 inh. fluorogenic substrate fluorescence. inhibition, % at 12.3 µM. 3,300 tested, 1% active
# Numbers without * were called inactive; . = no result shown. An excerpt weighted towards active compounds, which were near 1.6% of everything screened. Unless noted, no stated cut-off is given here; in the data, active means inhibition above about 11%; inactive means the rest.
SMILES,proCasp7 act,PLC-gamma1 inh,PLC-beta3 inh,proCasp3 act,sPLA2-III inh,PLCg1 ctr,PLCbeta3 conf
Fc1ccccc1-c1n[nH]c(=S)n1N=Cc1ccc(OCc2ccccc2)cc1,.,-6,-6,.,-23,.,.
O=C(NCc1ccco1)c1ccc(-c2ccc(F)c(F)c2)c2ccoc12,.,-2,-7,.,-15,.,.
Cc1c(Cc2ccccc2)c(=O)oc2c(O)c(O)ccc12,.,-249,-299,.,-7,.,.
CCN(CC)c1nc2c(c(=O)[nH]c(=O)n2C)n1CCOc1ccccc1,0,-3,-6,3,2,.,.
CC(C)=CCc1c(O)cc2c(=O)c3ccc(O)cc3oc2c1O,5,-2,-4,0,-35,.,.
Clc1ccc(OCCOCCN2CCCCC2)c(Br)c1,-5,11*,5,-8,-6,-8,1
COC(=O)[C@H](Cc1c[nH]c2ccccc12)NC(=O)Nc1ccccc1OC,12,0,-3,3,-42,.,.
NS(=O)(=O)c1ccc(CNC(=O)C2(c3ccc(Cl)cc3)CC2)cc1,9,5,-7,-2,-1,.,.
c1coc(-c2nnc3sc(Cc4cccs4)nn23)c1,-1,20*,-10,-6,-11,-6,-5
Cn1nnnc1SCCNC/C=C/c1ccccc1,-6,8,13*,-1,7,-5,0
O=C(NCc1ccc(F)cc1)C(C(=O)NCc1ccc(F)cc1)c1ncc(C(F)(F)F)cc1Cl,10,13*,8,3,10,-1,1
Cc1noc(C)c1C(=O)Nc1cc(S(=O)(=O)N2CCCCC2)ccc1N(C)C,.,0,-3,.,-2,.,.
Cc1cc(CNCc2c(C(=O)N3CCCCCCC3)nc3ccc(Cl)cn23)nn1C,4,0,-3,4,0,.,.
OC(COC1CCCCC1)CN1CCN(c2ccccc2)CC1 (stereo unspecified),0,13*,6,7,5,-7,-3
Cc1cccc(N2CCN(S(=O)(=O)c3cc4c(cc3Cl)NC(=O)CO4)CC2)c1C,0,10*,1,1,-6,2,-3
O=C(NC(=S)NCc1cccnc1)c1ccccc1[N+](=O)[O-],4,3,2,9,2,.,.
COc1ccc(C(=O)N2CCC(C(=O)O)CC2)c2ccccc12,5,1,-8,8,0,.,.
O=C(NCc1ccccc1)C1=C[C@H](c2ccc(C(F)(F)F)cc2)C[C@H](OCc2ccc(CO)cc2)O1,11,7,14*,10,-1,-11,-10
CCCn1c(N)c(N(CCOC)C(=O)c2ccccc2)c(=O)[nH]c1=O,-1,-1,-6,0,12,.,.
COC(=O)[C@@H]1CC[C@@](C)(c2ccc(OC)cc2)C1(C)C,-11,14*,8,-5,17,-6,-2
O=C(Nc1ccccc1)c1ccc(S(=O)(=O)NCc2cccnc2)cc1,-3,10*,-93,6,-2,-1,2
CN1C(=O)CSC1=NC12CC3CC(CC(C3)C1)C2,9,11*,4,3,1,-10,-3
